Experimental data reported in ChEMBL document CHEMBL4406901, “Synthesis, 3D-structure and stability analyses of NRPa-308, a new promising anti-cancer agent” (Bioorg Med Chem Lett, 2019).

Assays:
[1] = Retention time of compound at in pH 8.4 at 1 mg incubated at 37 degree C by HPLC analysis; assay type: physicochemical
How it was run: (§1)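 Compound held in aqueous buffers at pH 0.9, 7.4 and 8.4 at 25 °C or 37 °C for up to 16 days; the chromatographic profile was followed by HPLC.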

[2] = tested on: MDA-MB-231; assay: Antiproliferative activity against human MDA-MB-231 cells expressing NRP1 assessed as cell viability measured after 48 hrs by MTT assay; assay type: functional, cell-based; details: MDA-MB-231, 48 h
[3] = Retention time of compound in pH 0.91 at 1 mg incubated at 37 degree C by HPLC analysis; assay type: physicochemical; how it was run: as §1
[4] = Retention time of compound in pH 7.4 at 1 mg incubated at 37 degree C by HPLC analysis; assay type: physicochemical; how it was run: as §1
[5] = Retention time of compound in human MDA-MB-231 cells at 2 uM incubated at 37 degree C measured after 3 days by HPLC analysis; assay type: ADME, cell-based; details: mda-mb-231, 72 h
How it was run: (§2)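 MDA-MB-231 or BT-549 breast cancer cells were cultured with […] of compound for three days at 37 °C. Supernatant was analysed by HPLC. Cells were then washed and lysed with methanol, and the intracellular compound was measured by quantitative HPLC dosage, giving mol per sample.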

[6] = Chemical stability of compound in DMSO/aqueous buffer at 1 mg at pH 0.9 to 8.4 incubated at 25 degree C and measured upto 16 days by HPLC analysis; assay type: physicochemical; details: read-out: Stability; how it was run: as §1
[7] = Retention time of compound in human MDA-MB-231 cell lysates at 2 uM incubated at 37 degree C measured after 3 days by HPLC analysis; assay type: ADME, subcellular, Lysate; details: mda-mb-231, 72 h; how it was run: as §2
[8] = Retention time of compound in human BT549 cells at 2 uM incubated at 37 degree C measured after 3 days by HPLC analysis; assay type: ADME, cell-based; details: bt-549, 72 h; how it was run: as §2
[9] = Retention time of compound in human BT549 cell lysates at 2 uM incubated at 37 degree C measured after 3 days by HPLC analysis; assay type: ADME, subcellular, Lysate; details: bt-549, 72 h; how it was run: as §2
[10] = Drug uptake in human BT549 cells at 2 uM incubated at 37 degree C measured after 3 days by HPLC analysis; assay type: ADME, cell-based; details: bt-549, 72 h; how it was run: as §2
[11] = Retention time of compound at 1mg measured immediately by HPLC analysis; assay type: physicochemical
[12] = tested on: BT-549; assay: Antiproliferative activity against human BT549 cells expressing NRP1 assessed as cell viability measured after 72 hrs by MTT assay; assay type: functional, cell-based; details: BT-549, 72 h
[13] = Drug uptake in human MDA-MB-231 cells at 2 uM incubated at 37 degree C measured after 3 days by HPLC analysis; assay type: ADME, cell-based; details: mda-mb-231, 72 h; how it was run: as §2
[14] = tested on: MDA-MB-231; assay: Antitumour activity against human MDA-MB-231 cells xenografted in nude mouse assessed as reduction in tumour growth at 50 mg/kg, po administered every 3 days for 20 days and measured 3 times a week by caliper method relative to control; details: MDA-MB-231, po, read-out: TGI
[15] = tested on: MDA-MB-231; assay: Antiproliferative activity against human MDA-MB-231 cells expressing NRP1 assessed as cell viability measured after 72 hrs by MTT assay; assay type: functional, cell-based; details: MDA-MB-231, 72 h
[16] = Chemical stability of compound in DMSO/aqueous buffer at 1 mg at pH 0.9 to 8.4 incubated at 37 degree C and measured upto 16 days by HPLC analysis; assay type: physicochemical; details: read-out: Stability; how it was run: as §1
[17] = tested on: BT-549; assay: Antiproliferative activity against human BT549 cells expressing NRP1 assessed as cell viability measured after 48 hrs by MTT assay; assay type: functional, cell-based; details: BT-549, 48 h

| Retention_time [1] [min] | IC50 [2] [nM] | Retention_time [3] [min] | Retention_time [4] [min] | Retention_time [5] [min] | remaining at 384 h [6] [%] | Retention_time [7] [min] | Retention_time [8] [min] | Retention_time [9] [min] | Drug uptake [10] [nmol] | Retention_time [11] [min] | IC50 [12] [nM] | Drug uptake [13] [nmol] | IC50 [15] [nM] | remaining at 384 h [16] [%] | IC50 [17] [nM] | Structure (SMILES) | inhibition in vivo at 50 mg/kg [14] [%] |
| --- | --- | --- | --- | --- | --- | --- | --- | --- | --- | --- | --- | --- | --- | --- | --- | --- | --- |
| 4.05 | 4900 | 4.058 | 4.067 | 4.492 | 100 | 4.025 | 4.05 | 3.992 | 1.4 | 4.075 | 100 | 5.14 | 200 | 100 | 2100 | CCOc1ccccc1NC(=O)c1ccc(C)c(S(=O)(=O)Nc2ccc(C)cc2)c1 | > 60 |
|  | 2600 |  |  |  |  |  |  |  |  |  | 3500 |  | 3700 |  | 2200 | CCN(CC)CCNC(=O)c1c(C)[nH]c(/C=C2\C(=O)Nc3ccc(F)cc32)c1C [SUNITINIB] |  |
